S1P3 antagonist: antagonists of human S1P3 receptor. Q99500. CHO S1P3 NFAT-BLA reporter, FRET fluorescence, antagonist mode. inhibition, % at 4.98 µM. hit rate 0.27% among 170,000;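 active = inhibition above the plate cutoff, the mean inhibition of test wells on that plate plus 3 SD, cut at about 28% in these data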;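 also: cells challenged with S1P at its EC80 of 0.8 µM; blue over green emission ratio from cleaved BLA substrate after 4 h stimulation; 0% = S1P-stimulated wells and 100% = unstimulated DMSO-only wells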
Target sequence (Q99500 whole entry, looked up): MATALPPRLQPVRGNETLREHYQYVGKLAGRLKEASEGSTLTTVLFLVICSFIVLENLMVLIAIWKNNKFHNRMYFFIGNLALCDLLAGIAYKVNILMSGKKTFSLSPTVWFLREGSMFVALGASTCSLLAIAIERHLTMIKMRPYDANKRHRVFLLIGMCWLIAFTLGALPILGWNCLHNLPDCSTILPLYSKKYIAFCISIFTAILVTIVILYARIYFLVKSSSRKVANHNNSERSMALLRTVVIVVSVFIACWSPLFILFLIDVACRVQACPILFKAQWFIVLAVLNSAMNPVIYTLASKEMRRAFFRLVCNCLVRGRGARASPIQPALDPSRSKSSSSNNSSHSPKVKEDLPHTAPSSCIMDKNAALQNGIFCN
hK5 inh: inhibitors of human kallikrein 5; Q9Y337; inhibition, % at 5 µM; recombinant hK5, fluorogenic AMC substrate cleavage; hit rate 0.59% among 210,000; AID 873;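 active = inhibition of 40% or more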;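 also: 0% = enzyme controls without compound and 100% = no-enzyme blanks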
Target sequence (Q9Y337 67-293 limits assumed): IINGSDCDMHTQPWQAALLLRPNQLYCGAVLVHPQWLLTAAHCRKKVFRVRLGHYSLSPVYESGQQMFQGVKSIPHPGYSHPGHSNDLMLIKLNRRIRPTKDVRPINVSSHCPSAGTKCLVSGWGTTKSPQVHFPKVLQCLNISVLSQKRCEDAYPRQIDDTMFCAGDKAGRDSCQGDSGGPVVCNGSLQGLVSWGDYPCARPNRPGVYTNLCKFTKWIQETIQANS
FXIIa inh 1536: inhibitors of human coagulation factor XIIa. P00748. purified FXIIa, Boc-QGR-AMC fluorogenic substrate, 2 h. inhibition, % at 5 µM. hit rate 0.3% among 220,000. AID 800; in the data active = inhibition above about 40%;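 also: 0% = enzyme with no compound and 100% = blank without enzyme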
thrombin 1536: thrombin (human) inhibition; alpha-thrombin, Boc-VPR-AMC fluorogenic substrate cleavage; hit rate 0.26% among 220,000; inhibition, % at 5 µM;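 active = inhibition at or above 40%; inactive = inhibition below 40%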;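 also: 0% = enzyme with no compound and 100% = wells without enzyme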
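Material: human alpha-thrombin protein; Also added: Boc-VPR-AMC substrate, 15 µM final; Timing: enzyme reaction carried out at room temperature; Signal: fluorescence, ex 355 nm, em 460 nm; Measure: % inhibition of thrombin; Controls: enzyme without compound as high, wells lacking enzyme as low.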
FXIa inh 1536: blocks human coagulation factor XIa protease activity. P03951. purified FXIa, Boc-Glu-Ala-Arg-AMC fluorogenic substrate. inhibition, % at 5 µM. hit rate 0.14% among 220,000. AID 798;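 active = inhibition of at least 40%; inactive = inhibition below 40%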;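 also: fluorescence of freed AMC excited at 355 nm; 0% = enzyme without compound and 100% = no enzyme blank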
DTT redox prof: compounds producing H2O2 with reducing agent – biochemical, NIH compound library profiling, artefact control for MLSCN library redox annotation, primary screen. hit rate 0.03% among 200,000. activation, % at 10 µM. DTT-dependent redox cycling H2O2, phenol red/HRP absorbance; 100% = 100 µM peroxide control, 0% = buffer. AID 878;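 active = activation of at least 50% relative to the plate's high and low controls in the primary single-dose screen; inactive = activation below 50%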;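 also: compound incubated with DTT at 0.8 mM final as the reducing agent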
Active calls of the source: *; . = no result given. Only some compounds are listed: those with a hit (about 1.2% of all), similar ones and a draw of the others.

SMILES	S1P3 antagonist	hK5 inh	FXIIa inh 1536	thrombin 1536	FXIa inh 1536	DTT redox prof
Cc1ccc2cc(CN(C(=O)c3cccs3)c3ccccc3)c(=O)[nH]c2c1	15	62*	74*	18	25	.
CC(=O)C1=C(C)NC(C)=C(C(C)=O)C1c1cccs1	-3	79*	2	14	27	-4
O=C(NCc1cccs1)C1CCC(CNS(=O)(=O)c2cccc3nsnc23)CC1 (stereo not drawn)	.	52*	8	2	2	-1
Nc1cccc2c1C(=O)N(C(=O)c1ccco1)C2=O	12	9	15	47*	11	.
COc1ccc(N2C(=O)CC(Nc3cccc([N+](=O)[O-])c3)C2=O)cc1 (stereo not drawn)	0	42*	44*	17	18	.
CCOC(=O)N1CCN(S(=O)(=O)c2ccc(OCC)cc2)CC1	.	-19	-2	0	0	0
COc1cc(CCC(=O)Nc2cc(C)cc(C)c2)cc(OC)c1OC	-9	-1	0	3	2	0
CC(=O)Cc1nsc(NC(=O)c2ccc(-c3cccc(C(F)(F)F)c3)o2)n1	-8	2	12	3	3	-2
CCn1c(C)nc2cc(C(=O)NNC(=S)Nc3ccccc3OC)ccc21	-14	-11	6	5	2	.
O=C(Oc1ccc2c(=O)c(Oc3ccc4ccccc4c3)coc2c1)c1cccnc1	5	-5	3	-5	0	0
O=C(NC1CCCCC1)c1ccc(Br)o1	-24	83*	8	15	1	0
COc1cc2nc(/C=C/c3ccc(N(C)C)cc3)sc2cc1SC	55*	-4	12	-10	8	2
COCCNC(=S)NN=C1CCCCCC1	4	41*	54*	47*	34	0
Cc1ccc(S(=O)(=O)N(C)CC(=O)Nc2ccccc2)cc1	.	53*	23	14	15	0
CC1(C)CC(=O)C(N=Nc2cccc(F)c2C#N)=C(O)C1	-14	-1	4	-8	-2	.
COc1ccccc1NC(=S)N/N=C1\CC(C)(C)Oc2ccc(O)cc21	-42	57*	36	9	30	-1
O=C(NCc1cccnc1)NC1(c2ccccc2)CC1	77*	-30	9	-8	0	-3
Cc1ccccc1NC(=O)CSc1nc2ccccc2o1	.	51*	5	15	15	0
CC1Cc2ccccc2N1C(=O)C1CCCCN1S(=O)(=O)c1ccccc1 (stereo not drawn)	.	41*	31	32	14	0
O=C(NCc1ccccc1)C1CCCN1S(=O)(=O)c1cccc2cccnc12 (stereo not drawn)	-2	46*	1	-9	-9	-1
CCCCNC(=O)C1COc2ccccc2O1 (stereo not drawn)	-8	-3	10	2	-1	-1
O=C(NCc1ccccc1)N1CCOCC1	3	3	8	0	5	.
COc1cccc(CNc2ccc3c(c2)ncn3C(C)C)c1OC	3	58*	37	30	7	-1
O=C(Oc1cncc(Cl)c1)c1ccco1	.	42*	61*	21	84*	2
O=C(CSc1ncn[nH]1)c1cc2ccccc2o1	-1	-3	4	-5	5	-1
SMILES	S1P3 antagonist	hK5 inh	FXIIa inh 1536	thrombin 1536	FXIa inh 1536	DTT redox prof
Cc1oc(C)c(C(=O)O)c1C(=O)O	-5	-9	2	-4	-7	.
O=C(NCCSc1ccccc1)c1ccc(Br)cc1	11	-6	11	-8	-2	0
COc1ccc(/C=C/C(=O)NCCN=C2NS(=O)(=O)c3ccccc32)cc1	-3	6	8	0	-6	0
CCOC(=O)c1c(N)nn(C(C)=O)c1-c1ccccc1	-13	86*	-1	3	-7	3
Cc1ccc(OCCSc2nc(NC(C)C)nc(NC(C)C)n2)cc1	-15	-3	-8	-5	-7	-1
CCCN(CCC)CCNS(=O)(=O)c1ccc2c(c1)oc(=O)n2C	11	2	11	-2	1	2
Cc1cc(/C(O)=C2\C(=O)C(=O)N(CCN(C)C)C2c2ccncc2)ccc1OCc1ccccc1 (stereo not drawn)	-8	71*	24	21	11	0
Cc1ccc(NC(=O)COC(=O)CCc2ccc(S(=O)(=O)N3CCOCC3)cc2)cc1C	10	2	8	0	-3	0
CC(=O)n1nc(-c2ccc(Cl)cc2)nc1NCc1ccco1	.	1	15	47*	-12	0
CC(=O)n1nc(-c2ccccc2)nc1NCc1ccc(N(C)C)cc1	-11	-24	-7	61*	-6	0
CC(c1ccc(F)cc1)n1c(-c2cccs2)n[nH]c1=S (stereo not drawn)	-37	71*	.	33	35	0
COCCNC(=O)c1nn(-c2cc(OC)cc(OC)c2)c(=O)c2ccccc12	-42	66*	18	8	15	-2
C/C(=N\NC(=O)c1nn(C)c(C)c1Br)c1ccc(NC(=O)c2ccccc2F)cc1	3	-20	14	-2	3	0
O=C1c2cccc3cccc(c23)C(=O)N1c1ccccn1	-22	47*	29	6	34	-2
CCNC(=S)N1CCC(NC(=O)c2ccco2)CC1	-21	-2	5	2	-1	0
CC(=O)c1cccc(NC(=O)Cc2cccs2)c1	12	-7	7	-4	2	-3
CCOC(=O)c1cnn(-c2ccccc2)c1NC(=O)CN1CCOCC1	8	4	10	3	5	.
COc1cc(C2c3c(oc4ccc(C)cc4c3=O)C(=O)N2c2cc(C)ccn2)cc(OC)c1OC (stereo not drawn)	99*	.	.	.	.	.
Cn1cc(S(=O)(=O)Nc2ccc3c(c2)OCCO3)cn1	8	.	5	-3	-2	-2
Cc1cc(NC(=O)CCC(=O)N(CC(=O)NC2CCCC2)Cc2ccc3c(c2)OCO3)no1	-7	-11	6	-5	-3	-1
COC(=O)[C@@H]1C[C@@]2(O)[C@@H](O)[C@@H](O)[C@@H](O)C[C@H]2N1CC1CCCCC1	.	4	6	4	3	.
O=c1[nH]c2ccc([N+](=O)[O-])cc2nc1/C=C(\O)c1ccccc1	-1	0	9	-1	2	.
Cc1ccc(Sc2cc(Cl)nc(N)n2)cc1	.	77*	20	23	10	0
CN(CC(=O)Nc1cccc2ccccc12)C(=O)/C=C/c1cccs1	-13	-6	15	-2	2	0
COc1ccc(CCn2nnnc2C(c2ccc(C)cc2)N2CCN(C)CC2)cc1OC (stereo not drawn)	-33	-12	13	-10	2	-3

Assay outcomes as filed in PubChem.
